# Rows were chosen to be rich in hits. Some 2% of all compounds tested hit in one or more screens of this group.
# FLuc stim CS: FLuc activators, initial screening, artefact control for FLuc-dependent activation tests, biochemical, ATPlite luminescence; AID 1027, 2008; ATPlite luciferase biochemical, 10 min; 0 = ATP-free wells, 1 = DMSO control; 200,000 tested, under 10 active; Luciferin 4-monooxygenase (Photinus pyralis), P08659; activation factor at 10 µM;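 active means luciferase activation factor, scaled between plate controls, of at least 2 with compound at 10 µM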
# Target sequence (P08659 whole entry, looked up): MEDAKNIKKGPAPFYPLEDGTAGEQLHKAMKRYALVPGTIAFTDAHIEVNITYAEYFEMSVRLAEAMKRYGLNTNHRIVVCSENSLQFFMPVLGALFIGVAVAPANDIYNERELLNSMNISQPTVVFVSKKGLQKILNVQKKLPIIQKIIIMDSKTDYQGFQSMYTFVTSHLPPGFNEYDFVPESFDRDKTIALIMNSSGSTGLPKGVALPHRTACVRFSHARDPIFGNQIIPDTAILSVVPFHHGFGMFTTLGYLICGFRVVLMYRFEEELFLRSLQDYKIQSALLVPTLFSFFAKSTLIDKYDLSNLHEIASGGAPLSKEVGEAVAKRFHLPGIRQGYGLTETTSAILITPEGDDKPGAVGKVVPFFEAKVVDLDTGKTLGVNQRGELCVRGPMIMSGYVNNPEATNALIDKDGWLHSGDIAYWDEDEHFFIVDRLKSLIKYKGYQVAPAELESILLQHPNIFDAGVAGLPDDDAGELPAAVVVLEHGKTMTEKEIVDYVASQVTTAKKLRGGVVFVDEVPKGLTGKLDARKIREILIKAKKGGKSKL
#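 Material: Luciferase/luciferin reagent mix | Doses: Test compounds dosed from 2 mM stocks in 100% DMSO | Timing: 10 min incubation after luciferase reagent addition, room temperature | Measured by: Luminescence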
# HSP90 refold inh: HSP90 inhibitors, primary screen, cell lysate, luminescence; Heat shock protein HSP 90 (rabbit reticulocyte lysate; luciferase refolding); hit rate 0.91% among 290,000; inhibition, % at 5.6 µM; Rabbit reticulocyte lysate, luciferase refolding luminescence, 3 h;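 active means inhibition above the screen-wide mean plus 3 SD, computed separately per campaign, cut at about 16% in these data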;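 further: 0% = DMSO wells and 100% = 60 µM geldanamycin wells; inhibitors lower the luminescence because luciferase stays unfolded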
# TRAIL sens C8: viability loss with TRAIL in NB7+C8 cells, primary screen, TRAIL sensitizer project, cell-based, ATPlite luminescence. AID 624354, 2012. hit rate 1% among 360,000. inhibition (viability loss, TRAIL sensitization), % at 10 µM;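 active means compounds causing at least 50% loss of cell viability in the single-dose screen, relative to plate controls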
# PPC-1+TRAIL kill: compounds killing PPC-1 cancer cells with TRAIL present, primary screen, TRAIL potentiator project, ATPLite luminescence, uHTS | hit rate 0.41% among 220,000 | cell killing (% activity), % at 4 µM or 5 µM | AID 1443, 2008 | PPC-1 cells + TRAIL, ATPLite viability luminescence;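 active means cell killing above 50% in the first pass at 4 µM, then a duplicate retest at 5 µM averaging 50% or more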;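 further: plate controls were cells with TRAIL plus DMSO for no effect and medium-only wells lacking cells for full effect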
# FLuc inhib CS: firefly luciferase enzyme inhibitors, primary screen, artefact control for luciferase-based inhibitor screens, biochemical, luminescence, ATPLite | inhibition, % at 10 µM | 10 min | hit rate 1.5% among 200,000 | AID 1006, 2008 | Luciferin 4-monooxygenase (Photinus pyralis), P08659;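 active means inhibition above about 50% when tested at 10 µM, limit read from the data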
# HSP90 confirm: HSP90 inhibitors, confirmation, cell lysate, luminescence; inhibition, % at 5.9 µM; rabbit reticulocyte lysate, luciferase refolding luminescence, 3 h; shares compounds with HSP90 refold inh; hit rate 64% among 2,300; in the data active means inhibition above about 18%;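 further: 0% = vehicle wells and 100% = reference inhibitor wells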
# FLuc counter: firefly luciferase inhibitors, HSP90 counter-screen, confirmation, artefact control for HSP90 inhibitor project, biochemical, luminescence, triplicate | shares compounds with HSP90 refold inh | purified native firefly luciferase | inhibition, % at 5.9 µM | hit rate 48% among 2,300;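 active means inhibition above the mean inhibition of all tested sample wells plus 3 SD, cut at about 10% in these data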;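 further: 0% = DMSO with luciferase and 100% = wells lacking luciferase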
# * = called active by the depositor; · = not tested or not shown.
SMILES,FLuc stim CS,HSP90 refold inh,TRAIL sens C8,PPC-1+TRAIL kill,FLuc inhib CS,HSP90 confirm,FLuc counter
Cc1ccc(C(=O)CN2/C(=C(\O)c3ccccc3)C(=O)c3ccccc3S2(=O)=O)c(C)c1,1,40.1*,28.3,12.9,0.6,13.6,-0.3
O=C(c1ccc(NS(=O)(=O)c2cccc(F)c2)cc1)N1CCCCC1,·,24.4*,-25.8,·,·,-8.6,-11.3
O=C(O)c1cc(N/N=C/c2cccnc2)ccc1Cl,·,29.9*,13.0,-8.3,·,38.7*,-3.8
Nc1c2c(nc3ccccc13)CCCC2,1.1,-1.5,-4.4,2.6,-7.7,·,·
CC(C)n1cc(CN2CCCC(C(=O)Nc3cccc(-c4cc5ccccc5[nH]4)c3)C2)cn1 (centres undefined),·,18.2*,30.9,·,·,10.8,-6.2
O=C(NCC(=O)N1CCN(S(=O)(=O)c2ccccc2F)CC1)c1ccc(Br)o1,·,1.1,3.1,·,·,·,·
Cc1cc(Cl)ccc1OCC(=O)N(Cc1cccs1)C1CCS(=O)(=O)C1 (centres undefined),·,22.9*,17.9,·,·,2.2,-4.3
CCn1cc(CN2CCCC(C(=O)Nc3cccc(-c4cc5ccccc5[nH]4)c3)C2)c(C)n1 (centres undefined),·,-0.7,12.5,·,·,·,·
CCCCCCCCN1C(=O)[C@H](CC(=O)NCCCN2CCCC2=O)C[C@@]2(C(=O)OC)CC(C)(C)CC=C12,·,·,-8.3,·,·,·,·
Cc1ccc2c(c1)N(CC(=O)Nc1ccccc1F)C(=O)CO2,·,21.7*,7.5,·,·,-3.0,-7.1
O=C(COc1ccc(Cl)cc1Cl)NC(=O)N1CCCCC1,0.7,27.6*,-10.4,17.5,32.8,37.5*,31.3*
CC(=O)c1sc2nc(C)cc(C)c2c1N,1,-1.8,-1.1,-6.7,-1.6,·,·
Cc1cc(Cl)ccc1C(O)c1ncc(-c2cccc3ccccc23)[nH]1 (centres undefined),·,·,2.7,·,·,·,·
Oc1cc(O)cc(-c2cc3ccc(O)cc3o2)c1,·,·,12.7,·,·,·,·
Cc1ccc(-n2nc3c(c2NC(=O)c2cccs2)CS(=O)(=O)C3)c(C)c1,·,86.4*,-13.4,·,·,-1.9,-1.0
O=C(COc1ccc(Cl)cc1)OCC(=O)N1CCCc2ccccc21,1,-0.6,-2.8,18.1,1.0,·,·
COC(=O)C1C(c2ccc(N(C)C)cc2)C(C(=O)OC)S(=O)(=O)CS1(=O)=O (centres undefined),1,0.9,-3.4,3.9,-3.3,·,·
CC1CCc2c(C(=O)Nc3ccc(N4CCOCC4)cc3)csc2C1 (centres undefined),1,-0.1,-4.6,9.8,-3.7,·,·
CCc1cc2c(-n3nc(C)cc3C)ncnc2s1,1,39.2*,-10.3,3.6,-2.7,-1.6,-1.8
COc1cccc(N=Nc2ccc3ccccc3c2O)c1,·,27.7*,57.2*,·,·,57.7*,57.5*
COc1ccc(/C=N/Nc2ccc(C(=O)O)cc2)cc1OC,·,34.6*,2.0,14.1,·,44.0*,28.6*
Cn1ccc2c(-c3ccc(C(=O)O)cc3)cc3c(c21)C1CCC3C1 (centres undefined),·,·,-7.6,·,·,·,·
CCCOc1ccc(/C=N/Nc2cccc([N+](=O)[O-])c2)c(O)c1,1,0.9,5.8,22.8,1.1,·,·
COCCN(C(=O)CCC(=O)Nc1ccccn1)C(C(=O)NC(C)C)c1ccc(Cl)cc1 (centres undefined),·,83.7*,-3.1,·,·,0.9,-4.3
Cc1cc(-c2ccccc2)n2ncc(-c3ccccc3)c2n1,0.1,22.2*,61.8*,54.8*,85.2*,61.1*,55.5*
O=C(O)c1ccc(-c2nnc(-c3ccccc3)o2)cc1,·,57.9*,-8.2,·,·,58.0*,14.1*
CC1CCCN(C(=O)c2cc(S(=O)(=O)N3CCCCC3)c[nH]2)C1 (centres undefined),·,2.2,-4.2,·,·,·,·
O=C(CCCOc1ccccc1)N1CCCCC1,0.7,34.0*,3.6,-11.5,28.7,65.8*,52.5*
CSc1ccc(CN2CCC(C)(Oc3cnc(Cl)c4ccccc34)C2)cc1 (centres undefined),·,·,1.1,·,·,·,·
